Experimental data from ChEMBL document CHEMBL4715736, “Identification of anticancer agents based on the thieno[2,3-b]pyridine and 1H-pyrazole molecular scaffolds” (2016).

How the values were obtained:
Format in all cases: functional
[1] = test system: HCT-116; test: Growth inhibition of human HCT-116 cells assessed as cell growth at 0.01 uM incubated for 48 hrs by sulforhodamine B assay relative to control; conditions: read-out: Activity
[2] = test system: MDA-MB-231; test: Growth inhibition of human MDA-MB-231 cells assessed as cell growth at 0.01 uM incubated for 48 hrs by sulforhodamine B assay relative to control; conditions: read-out: Activity
[3] = test system: PC-3; test: Growth inhibition of human PC-3 cells assessed as cell growth at 100 uM incubated for 48 hrs by sulforhodamine B assay relative to control; conditions: read-out: Activity
[4] = test system: MOLT-4; test: Growth inhibition of human MOLT-4 cells incubated for 48 hrs by sulforhodamine B assay; conditions: for CC50: read-out: LC50 (the source's name)
Procedure, shortened: (§1)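 NCI60 panel at the NCI Developmental Therapeutics Program. Only compounds active in the 10 µM screen went to dose-response testing. GI50, the concentration giving 50% of maximal inhibition of proliferation, and TGI, the concentration giving total growth inhibition, were derived from the dose-response curves.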

[5] = test system: MDA-MB-435; test: Growth inhibition of human MDA-MB-435 cells assessed as cell growth at 0.1 uM incubated for 48 hrs by sulforhodamine B assay relative to control; conditions: read-out: Activity
[6] = test system: NCI-H322M; test: Growth inhibition of human NCI-H322M cells assessed as cell growth at 100 uM incubated for 48 hrs by sulforhodamine B assay relative to control; conditions: read-out: Activity
[7] = test system: 786-0; test: Growth inhibition of human 786-0 cells assessed as cell growth at 100 uM incubated for 48 hrs by sulforhodamine B assay relative to control; conditions: read-out: Activity
[8] = test system: OVCAR-4; test: Growth inhibition of human OVCAR-4 cells assessed as cell growth at 0.1 uM incubated for 48 hrs by sulforhodamine B assay relative to control; conditions: read-out: Activity
[9] = test system: TK-10; test: Growth inhibition of human TK-10 cells assessed as cell growth at 0.1 uM incubated for 48 hrs by sulforhodamine B assay relative to control; conditions: read-out: Activity
[10] = test system: MOLT-4; test: Growth inhibition of human MOLT-4 cells assessed as cell growth at 0.01 uM incubated for 48 hrs by sulforhodamine B assay relative to control; conditions: read-out: Activity
[11] = test system: K562; test: Growth inhibition of human K562 cells incubated for 48 hrs by sulforhodamine B assay; procedure, shortened: as §1
[12] = test system: A498; test: Growth inhibition of human A498 cells assessed as cell growth at 1 uM incubated for 48 hrs by sulforhodamine B assay relative to control; conditions: read-out: Activity
Procedure, shortened: (§2)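 NCI Developmental Therapeutics Program NCI60 panel. Compounds that were active in the 10 µM one-dose screen went on to dose–response testing. Growth at each concentration is expressed relative to untreated control (100%). GI50 (concentration giving 50% of maximal inhibition of proliferation) and TGI (concentration giving total growth inhibition) were derived from the curves.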

[13] = test system: UACC-257; test: Growth inhibition of human UACC-257 cells assessed as cell growth at 1 uM incubated for 48 hrs by sulforhodamine B assay relative to control; conditions: read-out: Activity
[14] = test system: MDA-MB-231; test: Growth inhibition of human MDA-MB-231 cells incubated for 48 hrs by sulforhodamine B assay; conditions: for CC50: read-out: LC50 (the source's name); procedure, shortened: as §1
[15] = test system: SF-295; test: Growth inhibition of human SF-295 cells assessed as cell growth at 1 uM incubated for 48 hrs by sulforhodamine B assay relative to control; conditions: read-out: Activity
[16] = test system: CAKI-1; test: Growth inhibition of human CAKI-1 cells assessed as cell growth at 100 uM incubated for 48 hrs by sulforhodamine B assay relative to control; conditions: read-out: Activity; procedure, shortened: as §2
[17] = test system: IGROV-1; test: Growth inhibition of human IGROV-1 cells assessed as cell growth at 100 uM incubated for 48 hrs by sulforhodamine B assay relative to control; conditions: read-out: Activity
[18] = test system: CCRF-CEM; test: Growth inhibition of human CCRF-CEM cells assessed as cell growth at 0.1 uM incubated for 48 hrs by sulforhodamine B assay relative to control; conditions: read-out: Activity; procedure, shortened: as §2
[19] = test system: NCI-H322M; test: Growth inhibition of human NCI-H322M cells assessed as cell growth at 1 uM incubated for 48 hrs by sulforhodamine B assay relative to control; conditions: read-out: Activity
[20] = test system: NCI-H226; test: Growth inhibition of human NCI-H226 cells assessed as cell growth at 100 uM incubated for 48 hrs by sulforhodamine B assay relative to control; conditions: read-out: Activity
[21] = test system: NCI-H460; test: Growth inhibition of human NCI-H460 cells assessed as cell growth at 0.1 uM incubated for 48 hrs by sulforhodamine B assay relative to control; conditions: read-out: Activity
[22] = test system: HT-29; test: Growth inhibition of human HT-29 cells assessed as cell growth at 0.1 uM incubated for 48 hrs by sulforhodamine B assay relative to control; conditions: read-out: Activity
[23] = test system: SW-620; test: Growth inhibition of human SW-620 cells assessed as cell growth at 0.01 uM incubated for 48 hrs by sulforhodamine B assay relative to control; conditions: read-out: Activity
[24] = test system: SF-295; test: Growth inhibition of human SF-295 cells incubated for 48 hrs by sulforhodamine B assay
Procedure, shortened: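 NCI DTP 60-line human tumour panel. Dose-response curves were run only for ligands active in the initial 10 µM screen. GI50 (concentration giving 50% of maximal inhibition of proliferation) and TGI (concentration giving total growth inhibition) were derived from these curves.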

[25] = test system: MCF7; test: Growth inhibition of human MCF7 cells assessed as cell growth at 1 uM incubated for 48 hrs by sulforhodamine B assay relative to control; conditions: read-out: Activity
[26] = test system: U-251; test: Growth inhibition of human U-251 cells assessed as cell growth at 1 uM incubated for 48 hrs by sulforhodamine B assay relative to control; conditions: read-out: Activity
[27] = test system: SNB-19; test: Growth inhibition of human SNB-19 cells assessed as cell growth at 1 uM incubated for 48 hrs by sulforhodamine B assay relative to control; conditions: read-out: Activity
[28] = test system: KM12; test: Growth inhibition of human KM12 cells assessed as cell growth at 100 uM incubated for 48 hrs by sulforhodamine B assay relative to control; conditions: read-out: Activity
[29] = test system: RPMI-8226; test: Growth inhibition of human RPMI-8226 cells assessed as cell growth at 0.1 uM incubated for 48 hrs by sulforhodamine B assay relative to control; conditions: read-out: Activity
[30] = test system: LOX IMVI; test: Growth inhibition of human LOX IMVI cells assessed as cell growth at 1 uM incubated for 48 hrs by sulforhodamine B assay relative to control; conditions: read-out: Activity
[31] = test system: LOX IMVI; test: Growth inhibition of human LOX IMVI cells assessed as cell growth at 0.1 uM incubated for 48 hrs by sulforhodamine B assay relative to control; conditions: read-out: Activity
[32] = test system: MDA-MB-468; test: Growth inhibition of human MDA-MB-468 cells assessed as cell growth at 1 uM incubated for 48 hrs by sulforhodamine B assay relative to control; conditions: read-out: Activity
[33] = test system: MOLT-4; test: Growth inhibition of human MOLT-4 cells assessed as cell growth at 0.1 uM incubated for 48 hrs by sulforhodamine B assay relative to control; conditions: read-out: Activity
[34] = test system: UACC-257; test: Growth inhibition of human UACC-257 cells assessed as cell growth at 0.01 uM incubated for 48 hrs by sulforhodamine B assay relative to control; conditions: read-out: Activity
[35] = test system: A498; test: Growth inhibition of human A498 cells assessed as cell growth at 0.1 uM incubated for 48 hrs by sulforhodamine B assay relative to control; conditions: read-out: Activity; procedure, shortened: as §2

## Nc1c(C(=O)Nc2ccccc2)sc2nc3c(cc12)CN(Cc1ccccc1)CC3
[1]
  growth at 0.01 µM: 100%
[2]
  growth at 0.01 µM: 101%
[3]
  growth at 100 µM: 23%
[4]
  GI50: 31.3 µM
  TGI: > 100 µM
  CC50: > 100 µM
[5]
  growth at 0.1 µM: 85%
[6]
  growth at 100 µM: 59%
[7]
  growth at 100 µM: 22%
[8]
  growth at 0.1 µM: 91%
[9]
  growth at 0.1 µM: 96%
[10]
  growth at 0.01 µM: 97%
[11]
  GI50: 9.1 µM
  LC50 (concentration killing 50% of cells): > 100 µM
  TGI: > 100 µM
[12]
  growth at 1 µM: 72%
[13]
  growth at 1 µM: 84%
[14]
  GI50: 5.81 µM
  TGI: > 100 µM
  CC50: > 100 µM
[15]
  growth at 1 µM: 90%
[16]
  growth at 100 µM: 36%
[17]
  growth at 100 µM: 32%
[18]
  growth at 0.1 µM: 96%
[19]
  growth at 1 µM: 91%
[20]
  growth at 100 µM: 19%
[21]
  growth at 0.1 µM: 102%
[22]
  growth at 0.1 µM: 101%
[23]
  growth at 0.01 µM: 98%
[24]
  GI50: 5.45 µM
  LC50 (concentration killing 50% of cells): > 100 µM
  TGI: > 100 µM
[25]
  growth at 1 µM: 82%
[26]
  growth at 1 µM: 101%
[27]
  growth at 1 µM: 88%
[28]
  growth at 100 µM: 25%
[29]
  growth at 0.1 µM: 99%
[30]
  growth at 1 µM: 98%
[31]
  growth at 0.1 µM: 102%
[32]
  growth at 1 µM: 87%
[33]
  growth at 0.1 µM: 95%
[34]
  growth at 0.01 µM: 93%
[35]
  growth at 0.1 µM: 82%

## CN1CCc2nc3sc(C(N)=O)c(N)c3c(-c3cccs3)c2C1
[1]
  growth at 0.01 µM: 100%
[2]
  growth at 0.01 µM: 106%
[3]
  growth at 100 µM: 6%
[4]
  GI50: 2.89 µM
  TGI: 48.4 µM
  CC50: > 100 µM
[5]
  growth at 0.1 µM: 95%
[6]
  growth at 100 µM: -1%
[7]
  growth at 100 µM: 15%
[8]
  growth at 0.1 µM: 107%
[9]
  growth at 0.1 µM: 99%
[10]
  growth at 0.01 µM: 99%
[11]
  GI50: 4.99 µM
  LC50 (concentration killing 50% of cells): > 100 µM
  TGI: > 100 µM
[12]
  growth at 1 µM: 96%
[13]
  growth at 1 µM: 111%
[14]
  GI50: 4.77 µM
  TGI: > 100 µM
  CC50: > 100 µM
[15]
  growth at 1 µM: 100%
[16]
  growth at 100 µM: 7%
[17]
  growth at 100 µM: 9%
[18]
  growth at 0.1 µM: 107%
[19]
  growth at 1 µM: 99%
[20]
  growth at 100 µM: 14%
[21]
  growth at 0.1 µM: 114%
[22]
  growth at 0.1 µM: 104%
[23]
  growth at 0.01 µM: 105%
[24]
  GI50: 3.61 µM
  LC50 (concentration killing 50% of cells): > 100 µM
  TGI: > 100 µM
[25]
  growth at 1 µM: 111%
[26]
  growth at 1 µM: 90%
[27]
  growth at 1 µM: 104%
[28]
  growth at 100 µM: 2%
[29]
  growth at 0.1 µM: 121%
[30]
  growth at 1 µM: 56%
[31]
  growth at 0.1 µM: 83%
[32]
  growth at 1 µM: 77%
[33]
  growth at 0.1 µM: 91%
[34]
  growth at 0.01 µM: 97%
[35]
  growth at 0.1 µM: 111%

## CCc1cccc(C)c1NC(=O)c1sc2nc3c(cc2c1N)C(=O)CCC3
[1]
  growth at 0.01 µM: 92%
[2]
  growth at 0.01 µM: 97%
[3]
  growth at 100 µM: 18%
[4]
  GI50: 2.42 µM
  TGI: ≥ 100 µM
  CC50: > 100 µM
[5]
  growth at 0.1 µM: 71%
[6]
  growth at 100 µM: 21%
[7]
  growth at 100 µM: 11%
[8]
  growth at 0.1 µM: 91%
[10]
  growth at 0.01 µM: 98%
[11]
  GI50: 0.341 µM
  LC50 (concentration killing 50% of cells): ≥ 100 µM
  TGI: 15.8 µM
[12]
  growth at 1 µM: -16%
[13]
  growth at 1 µM: 54%
[14]
  GI50: 1.04 µM
  TGI: > 100 µM
  CC50: > 100 µM
[15]
  growth at 1 µM: 5%
[16]
  growth at 100 µM: 12%
[17]
  growth at 100 µM: 8%
[18]
  growth at 0.1 µM: 90%
[19]
  growth at 1 µM: 42%
[20]
  growth at 100 µM: 8%
[21]
  growth at 0.1 µM: 100%
[23]
  growth at 0.01 µM: 97%
[24]
  GI50: 0.276 µM
  LC50 (concentration killing 50% of cells): > 100 µM
  TGI: > 100 µM
[25]
  growth at 1 µM: 18%
[26]
  growth at 1 µM: 37%
[27]
  growth at 1 µM: 47%
[28]
  growth at 100 µM: 4%
[29]
  growth at 0.1 µM: 102%
[30]
  growth at 1 µM: 43%
[31]
  growth at 0.1 µM: 93%
[32]
  growth at 1 µM: -8%
[33]
  growth at 0.1 µM: 102%
[34]
  growth at 0.01 µM: 93%
[35]
  growth at 0.1 µM: 72%
